According to ChEMBL document CHEMBL4376884, “Toward a Rational Design of Polyamine-Based Zinc-Chelating Agents for Cancer Therapies” (J Med Chem, 2020):
Calls of active or inactive are those of the source. No cut-off for these calls is given here.

Tests used:
[1] = system: PC-3; assay: Cell cycle arrest in human PC3 cells assessed as cell accumulation at sub-G1 phase at 10 uM incubated for 48 hrs by propidium iodide staining based flow cytometry analysis relative to control; assay type: functional
[2] = system: U-87 MG; assay: Antiproliferative activity against human U87MG cells assessed as reduction in cell viability at 10 uM incubated for 48 hrs by cell titer-glo assay; assay type: functional, cell-based; conditions: U-87MG ATCC
In short: (§1)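 Cells plated and treated 24 h later with 10 µM compound for 48 h; viable cells quantified by CellTiter-Glo ATP luminescence. Expressed as percentage of viable cells relative to untreated; mean ± SD of three independent experiments, each in triplicate.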

[3] = system: LN-229; assay: Induction of mitochondrial membrane potential loss in human LN229 cells at 10 uM measured upto 48 hrs by JC-1 staining based flow cytometry analysis; assay type: functional, cell-based
In short: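 LN229 cells seeded at 5×10^5 cells/mL and adhered overnight, then given medium with 10 µM compound for the indicated time-points. Readout is mean FL3 (aggregate, 590 nm)/FL1 (monomer, 530 nm) fluorescence ratio; mean ± SD of three determinations.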

[4] = system: LN-229; assay: Induction of cell morphological changes in human LN229 cells assessed as cell shrinkage at 10 uM incubated for 24 to 48 hrs by phase contrast microscopy; assay type: functional, cell-based
In short: (§2)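 LN229 and PC3 cells exposed to 10 µM compound for the indicated time-points, then imaged live by phase-contrast microscopy for morphology.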

[5] = system: DNA; assay: Induction of DNA damage in human LN229 cells assessed as gammaH2AX phosphorylation at Ser139 residue at 10 uM incubated for 4 hrs by Flow cytometry analysis; assay type: cell-based
In short: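 Z-138 and LN229 cells treated 4 h with 10 µM compound or 1 µM doxorubicin. Fixed in 3.7% formaldehyde on ice, permeabilized with 0.2% Triton X, stained with rabbit anti-pS139 H2A.X (1:400) and Alexa 555 secondary, then analysed by flow cytometry. Fold γH2AX fluorescence versus untreated; mean ± SD of three experiments.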

[6] = system: LN-229; assay: Cell cycle arrest in human LN229 cells assessed as cell accumulation at G2/M phase at 10 uM incubated for 24 hrs by propidium iodide staining based flow cytometry analysis relative to control; assay type: functional
[7] = organism: Homo sapiens; assay: Antiproliferative activity against human SP53 cells assessed as reduction in cell viability at 10 uM incubated for 48 hrs by cell titer-glo assay; assay type: functional, cell-based; in short: as §1
[8] = system: Z-138; assay: Induction of apoptosis in human Z138 cells assessed as increase in caspase-3/7 activation at 10 uM incubated for 48 hrs by luminometric caspase-glo 3/7 assay; assay type: functional, cell-based
In short: (§3)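 Cells in RPMI or DMEM with 10% heat-inactivated FBS and penicillin/streptomycin, 37 °C, 5% CO2, treated with 10 µM compound for 48 h. Caspase-3 and caspase-7 activity read by luminescent Caspase-Glo 3/7 assay, reported as fold induction over untreated cells; mean ± SD of three independent experiments, each in triplicate.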

[9] = system: Granta-519; assay: Antiproliferative activity against human GRANTA-519 cells assessed as reduction in cell viability at 10 uM incubated for 48 hrs by cell titer-glo assay; assay type: functional, cell-based; in short: as §1
[10] = system: U-87 MG; assay: Induction of apoptosis in human U87MG cells assessed as increase in caspase-3/7 activation at 10 uM incubated for 48 hrs by luminometric caspase-glo 3/7 assay; assay type: functional, cell-based; conditions: U-87MG ATCC; in short: as §3
[11] = system: PC-3; assay: Induction of apoptosis in human PC3 cells assessed as early apoptotic cells at 10 uM incubated for 24 hrs by annexin V-FITC and propidium iodide staining based flow cytometry analysis (reference value: 0.24 %); assay type: functional
[12] = system: LN-229; assay: Induction of cellular senescence in human LN229 cells assessed as wider cells at 10 uM incubated for 24 hrs by phase contrast microscopy; assay type: functional, cell-based
In short: (§4)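 LN229 and PC3 cells, 12×10^4 per well in 6-well plates, treated with 10 µM compound for 24 h. Senescence-associated β-gal staining: fixed in 2% formaldehyde/0.2% glutaraldehyde for 10 min at RT, stained with 1 mg/mL X-gal at 37 °C for 24 h without CO2. Blue cells counted in at least 10 fields at 10x and given as percent of total; four independent experiments. Morphology viewed by phase contrast at ×100.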

[13] = system: PC-3; assay: Induction of cell morphological changes in human PC3 cells assessed as random membrane blebbing at 10 uM incubated for 24 to 48 hrs by phase contrast microscopy; assay type: functional, cell-based; in short: as §2
[14] = system: LN-229; assay: Cell cycle arrest in human LN229 cells assessed as cell accumulation at S phase at 10 uM incubated for 48 hrs by propidium iodide staining based flow cytometry analysis relative to control; assay type: functional
[15] = system: SW-620; assay: Antiproliferative activity against human SW620 cells assessed as reduction in cell viability at 10 uM incubated for 48 hrs by cell titer-glo assay; assay type: functional, cell-based; in short: as §1
[16] = system: PC-3; assay: Antiproliferative activity against human PC3 cells assessed as reduction in cell viability at 10 uM incubated for 48 hrs in presence of Zn2+ ion by MTT assay; assay type: functional, cell-based
In short: (§5)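 LN229 and PC3 cells plated, then 24 h later given 10 µM compound with or without 15 µM ZnCl2, CuCl2, FeCl2 or FeCl3 for 48 h. Medium replaced, MTT (12 mM solution) added for 4 h, formazan dissolved in DMSO, absorbance read at 540 nm. Percent viable versus untreated; mean ± SD of three experiments in triplicate.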

[17] = system: LN-229; assay: Antiproliferative activity against human LN229 cells assessed as reduction in cell viability incubated for 48 hrs by cell titer-glo assay; assay type: functional, cell-based; conditions: LN-229, 48 h
In short: (§6)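 Dose-response: cells plated, treated 24 h later for 48 h, then ATP measured by CellTiter-Glo luminescence. IC50 given as mean ± SD from three independent experiments, each in triplicate. Fibroblasts came from individuals. Cells were kept in RPMI or DMEM with 10% heat-inactivated FBS and penicillin/streptomycin at 37 °C, 5% CO2.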

[18] = system: PC-3; assay: Cell cycle arrest in human PC3 cells assessed as cell accumulation at S phase at 10 uM incubated for 24 hrs by propidium iodide staining based flow cytometry analysis relative to control; assay type: functional
[19] = system: PC-3; assay: Induction of apoptosis in human PC3 cells assessed as early apoptotic cells at 10 uM incubated for 72 hrs by annexin V-FITC and propidium iodide staining based flow cytometry analysis (reference value: 0.24 %); assay type: functional
[20] = system: LN-229; assay: Antiproliferative activity against human LN229 cells assessed as reduction in cell viability at 10 uM incubated for 48 hrs in presence of Cu2+ ion by MTT assay; assay type: functional, cell-based; in short: as §5
[21] = system: Jurkat; assay: Antiproliferative activity against human Jurkat cells assessed as reduction in cell viability incubated for 48 hrs by cell titer-glo assay; assay type: functional, cell-based; in short: as §6
[22] = system: PC-3; assay: Cell cycle arrest in human PC3 cells assessed as cell accumulation at S phase at 10 uM incubated for 48 hrs by propidium iodide staining based flow cytometry analysis relative to control; assay type: functional
[23] = organism: Homo sapiens; assay: Antiproliferative activity against human UPN2 cells assessed as reduction in cell viability at 10 uM incubated for 48 hrs by cell titer-glo assay; assay type: functional, cell-based; in short: as §1
[24] = system: PC-3; assay: Induction of cellular senescence in human PC3 cells assessed as increase in beta-gal-positive cells at 10 uM incubated for 24 hrs by X-Gal staining based microscopic assay relative to control; assay type: functional; in short: as §4
[25] = system: MCF7; assay: Induction of apoptosis in human MCF7 cells assessed as increase in caspase-3/7 activation at 10 uM incubated for 48 hrs by luminometric caspase-glo 3/7 assay; assay type: functional, cell-based; in short: as §3
[26] = organism: Homo sapiens; assay: Induction of apoptosis in human JMV2 cells assessed as increase in caspase-3/7 activation at 10 uM incubated for 48 hrs by luminometric caspase-glo 3/7 assay; assay type: functional, cell-based; in short: as §3

## c1ccc(CNCCN(CCNCc2ccccn2)Cc2ccc3ccccc3c2)nc1
[1]
  Activity: 4.8%
[2]
  Activity: Active
[3]
  Activity: Active
[4]
  Activity: Active
[5]
  Activity: inactive
[6]
  Activity: 22.1%
[7]
  Activity: Active
[8]
  Activity: Active
[9]
  Activity: Active
[10]
  Activity: Active
[11]
  Activity: 0.63%
[12]
  Activity: Active
[13]
  Activity: Active
[14]
  Activity: 10.8%
[15]
  Activity: Active
[16]
  Activity: inactive
[17]
  IC50: 6.3 µM
[18]
  Activity: 8.9%
[19]
  Activity: 14.7%
[20]
  Activity: inactive
[21]
  IC50: 3.17 µM
[22]
  Activity: 7.7%
[23]
  Activity: Active
[24]
  Activity: 50%
[25]
  Activity: Active
[26]
  Activity: Active

## CN(CCNCc1ccccn1)CCNCc1ccccn1
[1]
  Activity: 19.6%
[2]
  Activity: Active
[3]
  Activity: Active
[4]
  Activity: Active
[5]
  Activity: inactive
[6]
  Activity: 22.1%
[7]
  Activity: Active
[8]
  Activity: Active
[9]
  Activity: Active
[10]
  Activity: Active
[11]
  Activity: 0.8%
[12]
  Activity: Active
[13]
  Activity: Active
[14]
  Activity: 13.5%
[15]
  Activity: Active
[16]
  Activity: inactive
[17]
  IC50: 6.84 µM
[18]
  Activity: 9.2%
[19]
  Activity: 14.27%
[20]
  Activity: inactive
[21]
  IC50: 1.99 µM
[22]
  Activity: 7.2%
[23]
  Activity: Active
[24]
  Activity: Active
[25]
  Activity: Active
[26]
  Activity: Active
